Data taken from ChEMBL document CHEMBL4376814, “Novel cyclin-dependent kinase 9 (CDK9) inhibitor with suppression of cancer stemness activity against non-small-cell lung cancer” (Eur J Med Chem, 2019).
Active and inactive are the calls of the source. No cut-off for these calls is given here.

Legend:
[1] = tested on: A549; experiment: Induction of apoptosis in human A549 cells assessed as early apoptotic cells at 0.5 uM after 48 hrs by AnnexinV-FITC/PI staining-based flow cytometric analysis (reference value: 2.91%); assay type: functional
[2] = tested on: Phosphorylase b kinase gamma catalytic chain, liver/testis isoform (Homo sapiens), P15735 [F290L]; experiment: Inhibition of recombinant human PhKG2 F290L mutant (1 to 301 residues) at 1 uM using KKLNRTLSFAEPG as substrate measured after 40 mins in presence of [gamma33P]ATP by scintillation counting method relative to control
Sequence of Phosphorylase b kinase gamma catalytic chain, liver/testis isoform (Homo sapiens), P15735 [F290L] (P15735 whole entry F290L, the tested form may be a part, canonical isoform): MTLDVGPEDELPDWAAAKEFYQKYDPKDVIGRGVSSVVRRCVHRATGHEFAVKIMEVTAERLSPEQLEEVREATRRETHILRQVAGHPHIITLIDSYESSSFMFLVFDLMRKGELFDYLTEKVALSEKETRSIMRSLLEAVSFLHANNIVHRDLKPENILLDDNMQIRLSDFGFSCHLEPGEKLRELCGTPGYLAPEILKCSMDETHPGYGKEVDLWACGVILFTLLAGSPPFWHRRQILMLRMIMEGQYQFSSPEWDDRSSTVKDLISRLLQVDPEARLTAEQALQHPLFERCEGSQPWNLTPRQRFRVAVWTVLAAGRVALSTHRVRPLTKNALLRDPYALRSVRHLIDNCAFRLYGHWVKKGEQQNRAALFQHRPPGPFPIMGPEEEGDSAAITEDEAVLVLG

[3] = molecular target: Cyclin-dependent kinase 9 (Homo sapiens) (UniProt P50750); conditions: 0.25 uM
Sequence of Cyclin-dependent kinase 9 (Homo sapiens) (P50750 whole entry): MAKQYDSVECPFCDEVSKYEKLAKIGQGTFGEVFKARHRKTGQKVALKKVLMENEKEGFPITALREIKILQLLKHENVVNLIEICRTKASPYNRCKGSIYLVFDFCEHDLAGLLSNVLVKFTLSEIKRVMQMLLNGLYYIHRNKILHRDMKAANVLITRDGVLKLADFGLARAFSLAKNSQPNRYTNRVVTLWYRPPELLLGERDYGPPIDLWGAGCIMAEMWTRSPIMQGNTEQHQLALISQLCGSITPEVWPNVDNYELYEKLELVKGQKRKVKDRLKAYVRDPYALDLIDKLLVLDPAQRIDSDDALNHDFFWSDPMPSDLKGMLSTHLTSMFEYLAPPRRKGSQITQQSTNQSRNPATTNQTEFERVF

[4] = tested on: A549; experiment: Induction of apoptosis in human A549 cells assessed as late apoptotic cells at 1 uM after 48 hrs by AnnexinV-FITC/PI staining-based flow cytometric analysis (reference value: 7.66%); assay type: functional
[5] = molecular target: LIM domain kinase 1 (Homo sapiens) (UniProt P53667); experiment: Inhibition of recombinant human LIMK1 (285 to 638 residues) at 1 uM using cofilin as substrate measured after 40 mins in presence of [gamma33P]ATP by scintillation counting method relative to control
Sequence of LIM domain kinase 1 (Homo sapiens) (P53667 whole entry, looked up, the tested form may be a part): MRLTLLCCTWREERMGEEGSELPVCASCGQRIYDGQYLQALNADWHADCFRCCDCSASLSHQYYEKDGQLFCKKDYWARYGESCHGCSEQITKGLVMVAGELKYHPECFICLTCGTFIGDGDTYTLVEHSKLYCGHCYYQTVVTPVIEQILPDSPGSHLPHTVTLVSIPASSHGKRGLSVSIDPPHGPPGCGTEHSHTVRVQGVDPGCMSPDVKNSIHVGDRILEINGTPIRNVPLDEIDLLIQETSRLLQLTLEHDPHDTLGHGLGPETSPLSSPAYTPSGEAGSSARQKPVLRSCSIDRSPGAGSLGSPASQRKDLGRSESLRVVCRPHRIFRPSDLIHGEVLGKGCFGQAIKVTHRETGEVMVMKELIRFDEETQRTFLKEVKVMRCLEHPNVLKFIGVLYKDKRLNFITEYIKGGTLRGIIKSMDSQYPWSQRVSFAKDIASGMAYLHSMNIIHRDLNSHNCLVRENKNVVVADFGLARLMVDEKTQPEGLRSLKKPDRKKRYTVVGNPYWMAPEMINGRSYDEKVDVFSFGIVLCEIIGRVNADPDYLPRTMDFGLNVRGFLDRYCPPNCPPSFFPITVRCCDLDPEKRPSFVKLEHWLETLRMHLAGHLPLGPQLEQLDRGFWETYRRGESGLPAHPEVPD

[6] = species: Homo sapiens; experiment: Inhibition of recombinant full-length human ATRIP/ATR M211T mutant at 1 uM using GST-cMyc-p53 as substrate measured after 40 mins by fluorescence assay relative to control
[7] = molecular target: Serine/threonine-protein kinase DCLK3 (Homo sapiens) (UniProt Q9C098); experiment: Inhibition of recombinant human DCAMKL3 (345 to end residues) at 1 uM using KKLNRTLSFAEPG as substrate measured after 40 mins in presence of [gamma33P]ATP by scintillation counting method relative to control
[8] = molecular target: Tyrosine-protein kinase Fgr (Homo sapiens) (UniProt P09769); experiment: Inhibition of recombinant human FGR (2 to end residues) at 1 uM using poly(Glu, Tyr) 4:1 as substrate measured after 40 mins in presence of [gamma33P]ATP by scintillation counting method relative to control
Sequence of Tyrosine-protein kinase Fgr (Homo sapiens) (P09769 2-529 limits assumed): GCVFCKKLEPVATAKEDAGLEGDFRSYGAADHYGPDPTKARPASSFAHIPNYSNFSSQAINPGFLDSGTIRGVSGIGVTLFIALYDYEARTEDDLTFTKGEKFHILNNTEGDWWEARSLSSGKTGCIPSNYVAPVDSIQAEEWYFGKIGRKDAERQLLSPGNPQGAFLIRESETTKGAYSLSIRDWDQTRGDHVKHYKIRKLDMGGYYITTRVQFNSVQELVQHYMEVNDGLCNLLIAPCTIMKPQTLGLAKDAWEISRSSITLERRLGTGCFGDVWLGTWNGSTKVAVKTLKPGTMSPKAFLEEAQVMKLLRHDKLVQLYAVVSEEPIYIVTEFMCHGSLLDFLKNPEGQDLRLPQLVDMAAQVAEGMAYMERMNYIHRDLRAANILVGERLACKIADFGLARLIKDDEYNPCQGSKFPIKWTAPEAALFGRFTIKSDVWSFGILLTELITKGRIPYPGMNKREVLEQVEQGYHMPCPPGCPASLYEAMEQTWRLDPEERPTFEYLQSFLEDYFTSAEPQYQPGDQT

[9] = tested on: Proto-oncogene tyrosine-protein kinase receptor Ret (Homo sapiens), P07949 [V804M]; experiment: Inhibition of human Ret V804M mutant (658 to end residues) at 1 uM using KKKVSRSGLYRSPSMPENLNRPR as substrate measured after 40 mins in presence of [gamma33P]ATP by scintillation counting method relative to control
Sequence of Proto-oncogene tyrosine-protein kinase receptor Ret (Homo sapiens), P07949 [V804M] (P07949 whole entry V804M): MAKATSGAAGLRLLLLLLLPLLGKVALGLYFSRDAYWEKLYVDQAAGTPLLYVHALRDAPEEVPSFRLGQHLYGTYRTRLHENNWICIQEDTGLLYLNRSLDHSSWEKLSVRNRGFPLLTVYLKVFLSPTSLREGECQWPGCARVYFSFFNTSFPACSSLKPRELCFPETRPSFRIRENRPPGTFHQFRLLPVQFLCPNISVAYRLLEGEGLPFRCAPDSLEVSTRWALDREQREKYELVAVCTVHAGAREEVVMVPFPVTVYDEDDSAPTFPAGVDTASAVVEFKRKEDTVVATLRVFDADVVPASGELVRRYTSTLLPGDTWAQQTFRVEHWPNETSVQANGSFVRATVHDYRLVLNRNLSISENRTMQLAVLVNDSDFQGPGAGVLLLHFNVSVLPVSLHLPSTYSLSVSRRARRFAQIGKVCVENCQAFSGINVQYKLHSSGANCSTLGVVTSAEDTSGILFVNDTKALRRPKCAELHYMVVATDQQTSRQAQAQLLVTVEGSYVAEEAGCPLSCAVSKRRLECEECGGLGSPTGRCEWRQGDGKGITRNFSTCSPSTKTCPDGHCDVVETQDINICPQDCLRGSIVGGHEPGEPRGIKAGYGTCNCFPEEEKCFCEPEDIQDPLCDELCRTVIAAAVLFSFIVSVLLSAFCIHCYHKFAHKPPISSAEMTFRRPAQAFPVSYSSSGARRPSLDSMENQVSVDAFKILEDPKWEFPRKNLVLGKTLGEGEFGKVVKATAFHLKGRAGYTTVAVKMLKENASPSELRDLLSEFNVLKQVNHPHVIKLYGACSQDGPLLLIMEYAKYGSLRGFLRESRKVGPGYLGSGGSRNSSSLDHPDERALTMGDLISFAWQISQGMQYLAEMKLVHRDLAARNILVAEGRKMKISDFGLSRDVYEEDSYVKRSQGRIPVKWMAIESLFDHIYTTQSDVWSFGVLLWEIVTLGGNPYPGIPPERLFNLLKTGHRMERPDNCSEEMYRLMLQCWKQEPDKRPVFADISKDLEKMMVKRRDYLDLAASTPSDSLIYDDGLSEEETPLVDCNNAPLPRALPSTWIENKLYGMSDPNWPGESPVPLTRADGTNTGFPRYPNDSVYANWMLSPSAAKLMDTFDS
Procedure, shortened: (§1)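 Percent inhibition of kinase activity at a single compound concentration, measured by the outsourced Eurofins KinaseProfiler panel. Values are the mean of two independent experiments.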

[10] = molecular target: Proto-oncogene tyrosine-protein kinase Src (Homo sapiens) (UniProt P12931); experiment: Inhibition of human Src (1 to 530 residues) at 1 uM using GGEEEEYFELVKKKK as substrate measured after 40 mins in presence of [gamma33P]ATP by scintillation counting method relative to control; procedure, shortened: as §1
[11] = tested on: A549; experiment: Downregulation of KLF4 in human A549 cells at 0.25 to 1 uM by Western blot analysis; assay type: functional, cell-based
[12] = tested on: Protein kinase C eta type (Homo sapiens), P24723 [UNDEFINED MUTATION]; experiment: Inhibition of recombinant human PKCeta V108L/G109R/L392Q mutant (2 to end residues) at 1 uM using ERMRPRKRQGSVRRRV as substrate measured after 40 mins in presence of [gamma33P]ATP by scintillation counting method relative to control
[13] = molecular target: Tyrosine-protein kinase ITK/TSK (Homo sapiens) (UniProt Q08881); experiment: Inhibition of recombinant human ITK (352 to 617 residues) at 1 uM using myelin basic protein as substrate measured after 40 mins in presence of [gamma33P]ATP by scintillation counting method relative to control
Sequence of Tyrosine-protein kinase ITK/TSK (Homo sapiens) (Q08881 whole entry, the tested form may be a part): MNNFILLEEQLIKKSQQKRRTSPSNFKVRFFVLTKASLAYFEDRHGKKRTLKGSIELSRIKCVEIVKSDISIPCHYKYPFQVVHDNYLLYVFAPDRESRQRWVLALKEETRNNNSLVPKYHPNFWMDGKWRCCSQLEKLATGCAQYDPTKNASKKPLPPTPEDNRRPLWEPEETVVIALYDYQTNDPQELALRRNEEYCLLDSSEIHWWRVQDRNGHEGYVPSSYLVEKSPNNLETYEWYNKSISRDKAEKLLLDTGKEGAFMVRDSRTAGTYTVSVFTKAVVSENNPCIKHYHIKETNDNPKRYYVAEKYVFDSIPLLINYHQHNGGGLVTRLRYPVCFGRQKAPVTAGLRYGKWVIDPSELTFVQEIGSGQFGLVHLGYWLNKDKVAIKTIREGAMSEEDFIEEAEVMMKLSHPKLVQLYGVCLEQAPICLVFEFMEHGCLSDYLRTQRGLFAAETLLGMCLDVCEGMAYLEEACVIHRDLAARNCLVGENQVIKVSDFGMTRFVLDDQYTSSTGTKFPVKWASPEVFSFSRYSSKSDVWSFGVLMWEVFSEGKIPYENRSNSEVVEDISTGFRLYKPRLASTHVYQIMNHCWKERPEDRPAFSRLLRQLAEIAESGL

[14] = molecular target: Bone morphogenetic protein receptor type-2 (Homo sapiens) (UniProt Q13873); experiment: Inhibition of recombinant human BMPR2 (172 to 734 residues) at 1 uM using myelin basic protein as substrate measured after 120 mins in presence of [gamma33P]ATP by scintillation counting method relative to control
[15] = molecular target: Ephrin type-B receptor 4 (Homo sapiens) (UniProt P54760); experiment: Inhibition of recombinant human EphB4 (561 to end residues) at 1 uM using poly(Glu, Tyr) 4:1 as substrate measured after 40 mins in presence of [gamma33P]ATP by scintillation counting method relative to control
[16] = molecular target: Serine/threonine-protein kinase STK11 (Homo sapiens) (UniProt Q15831); experiment: Inhibition of recombinant full-length human LKB1 at 1 uM using LSNLYHQGKFLQTFCGSPLYRRR as substrate measured after 40 mins in presence of [gamma33P]ATP by scintillation counting method relative to control
Sequence of Serine/threonine-protein kinase STK11 (Homo sapiens) (Q15831 whole entry): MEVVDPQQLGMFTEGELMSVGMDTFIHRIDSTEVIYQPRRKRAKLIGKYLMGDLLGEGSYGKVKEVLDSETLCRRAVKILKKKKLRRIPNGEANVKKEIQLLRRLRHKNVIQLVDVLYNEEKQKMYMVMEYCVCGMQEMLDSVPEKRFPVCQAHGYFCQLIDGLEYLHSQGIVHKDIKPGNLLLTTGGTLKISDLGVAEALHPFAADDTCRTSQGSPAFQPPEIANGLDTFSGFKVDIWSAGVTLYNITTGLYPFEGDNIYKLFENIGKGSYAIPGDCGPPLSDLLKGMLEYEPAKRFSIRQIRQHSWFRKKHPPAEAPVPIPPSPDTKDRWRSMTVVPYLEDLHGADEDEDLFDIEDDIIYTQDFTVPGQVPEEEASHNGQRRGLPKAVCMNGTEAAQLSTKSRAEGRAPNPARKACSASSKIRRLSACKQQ

[17] = species: Homo sapiens; experiment: Inhibition of human Ros V2262A mutant (1883 to end residues) at 1 uM using KKKSPGEYVNIEFG as substrate measured after 40 mins in presence of [gamma33P]ATP by scintillation counting method relative to control; procedure, shortened: as §1
[18] = molecular target: Testis-specific serine/threonine-protein kinase 3 (Homo sapiens) (UniProt Q96PN8); experiment: Inhibition of recombinant full-length human TSSK3 at 1 uM using AMARAASAAALARRR as substrate measured after 40 mins in presence of [gamma33P]ATP by scintillation counting method relative to control
Sequence of Testis-specific serine/threonine-protein kinase 3 (Homo sapiens) (Q96PN8 whole entry): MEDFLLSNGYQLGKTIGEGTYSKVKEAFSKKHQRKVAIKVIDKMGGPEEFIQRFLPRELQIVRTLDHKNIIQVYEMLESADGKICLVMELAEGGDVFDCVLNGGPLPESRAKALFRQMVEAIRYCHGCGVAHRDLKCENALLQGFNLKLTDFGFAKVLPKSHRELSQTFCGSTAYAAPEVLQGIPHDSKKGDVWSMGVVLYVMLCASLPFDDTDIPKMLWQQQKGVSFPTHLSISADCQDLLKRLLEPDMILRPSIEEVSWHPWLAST

[19] = molecular target: Mitogen-activated protein kinase 8 (Homo sapiens) (UniProt P45983); experiment: Inhibition of recombinant full-length human JNK1alpha1 at 1 uM using ATF2 as substrate measured after 40 mins in presence of [gamma33P]ATP by scintillation counting method relative to control
[20] = molecular target: Mitogen-activated protein kinase 12 (Homo sapiens) (UniProt P53778); experiment: Inhibition of recombinant full-length human SAPK3 at 1 uM using myelin basic protein as substrate measured after 40 mins in presence of [gamma33P]ATP by scintillation counting method relative to control
Sequence of Mitogen-activated protein kinase 12 (Homo sapiens) (P53778 whole entry): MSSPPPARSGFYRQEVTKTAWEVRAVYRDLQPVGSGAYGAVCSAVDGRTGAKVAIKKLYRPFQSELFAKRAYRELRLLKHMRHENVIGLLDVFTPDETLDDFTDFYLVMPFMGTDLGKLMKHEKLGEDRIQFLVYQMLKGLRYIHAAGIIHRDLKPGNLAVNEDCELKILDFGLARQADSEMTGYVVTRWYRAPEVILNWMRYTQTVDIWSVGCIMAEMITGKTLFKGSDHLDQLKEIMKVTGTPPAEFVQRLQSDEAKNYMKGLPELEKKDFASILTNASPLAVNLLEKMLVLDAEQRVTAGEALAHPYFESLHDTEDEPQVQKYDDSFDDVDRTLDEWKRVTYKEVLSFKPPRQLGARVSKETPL

[21] = tested on: Hepatocyte growth factor receptor (Homo sapiens), P08581 [D1228H]; experiment: Inhibition of recombinant human MET A1209G/V1290L/D1246H mutant (974 to end residues) at 1 uM using KKKGQEEEYVFIE as substrate measured after 40 mins in presence of [gamma33P]ATP by scintillation counting method relative to control
[22] = molecular target: CDC7/Cyclin B1 (Homo sapiens) (UniProt P14635+O00311); experiment: Inhibition of recombinant full-length human CDC7/cyclinB1 at 1 uM using Histone H1 as substrate measured after 120 mins in presence of [gamma33P]ATP by scintillation counting method relative to control; assay type: protein-complex assay
[23] = molecular target: Protein kinase C beta type (Homo sapiens) (UniProt P05771); experiment: Inhibition of recombinant human PKCbeta1 (2 to end residues) at 1 uM using histone H1 as substrate measured after 40 mins in presence of [gamma33P]ATP by scintillation counting method relative to control
[24] = tested on: NCI-H1299; experiment: Induction of apoptosis in human H1299 cells assessed as late apoptotic cells at 0.5 uM after 48 hrs by AnnexinV-FITC/PI staining-based flow cytometric analysis (reference value: 1.77%); assay type: functional

For CN(C)C(=O)c1cc2cnc(Nc3ccc(NC(=O)CCCCCCCN=C=S)cc3)nc2n1C1CCCC1, the Activity [1] was 1.26%, the inhibition [2] was 28% and the inhibition [3] was “Active”. It also gave an Activity [4] of 16.4%, an inhibition [5] of 71% and an inhibition [6] of -4%. The inhibition [7] was 9%, the inhibition [8] was 66% and the inhibition [9] was 58%. The inhibition [10] was 36%, the Activity [11] was “Active” and the inhibition [12] was -3%. For the same molecule, the inhibition [13] was 91%, the inhibition [14] was 73% and the inhibition [15] was -4%. It also gave an inhibition [16] of 0%, an inhibition [17] of 0% and an inhibition [18] of 4%. It also gave an inhibition [19] of 4%, an inhibition [20] of 4% and an inhibition [21] of 74%. For the same molecule, the inhibition [22] was 75%, the inhibition [23] was 20% and the Activity [24] was 3.64%.
